Laboratory results as given in ChEMBL document CHEMBL3286332, “Synthesis and radical scavenging activity of phenol-imidazole conjugates” (Bioorg Med Chem Lett, 2014).

How the values were obtained:
Assay type in all cases: functional
[1] = tested on: Radical scavenging activity; test: Antioxidant activity assessed as DPPH free radical scavenging activity after 60 mins by spectrophotometric analysis
How it was run: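 Compound in ethanol, 1 to 100 μM, combined 1:9 with 0.002% (w/v) ethanolic DPPH; absorbance read at 517 nm after 60 min against an ethanol-only control. Triplicate measurements. Inhibition of discoloration expressed as percent of control; IC50 (concentration scavenging 50% of DPPH) obtained from the inhibition curve.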

[2] = tested on: Radical scavenging activity; test: Antioxidant activity assessed as DPPH free radical scavenging activity measured as remaining DPPH at 10 uM after 5 mins by spectrophotometric analysis relative to control
[3] = tested on: Radical scavenging activity; test: Antioxidant activity assessed as DPPH free radical scavenging activity measured as remaining DPPH at 10 uM after 2 mins by spectrophotometric analysis relative to control
[4] = Antioxidant activity assessed as hydroxyl radical scavenging activity at 5 uM after 1 hr by 2-Deoxy-D-ribose degradation assay in presence of FeCl3 and EDTA
How it was run: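 The 1 mL mixture held 10 mM KH2PO4-KOH pH 7.4, 2-deoxy-D-ribose, FeCl3 made up in 2 mM Na2EDTA, H2O2, ascorbic acid and 5 μM compound added from DMSO. It was incubated 1 h at 37 °C, then thiobarbituric acid in NaOH and trichloroacetic acid were added and it was heated 15 min at 100 °C. Absorbance was read at 535 nm. Controls: no compound (100% MDA) and no deoxyribose (blank). Triplicate.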

[5] = Antioxidant activity assessed as hydroxyl radical scavenging activity at 5 uM after 1 hr by 2-Deoxy-D-ribose degradation assay in presence of FeCl3
How it was run: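 Hydroxyl radical attack on 2-deoxy-D-ribose in 10 mM KH2PO4-KOH pH 7.4 with FeCl3 made up in buffer (no EDTA), H2O2, ascorbic acid and 5 μM compound from DMSO. Incubated 1 h at 37 °C. TBA/TCA was added, the mixture heated at 100 °C for 15 min, and MDA read at 535 nm. Result is percent protection against the compound-free control. Triplicate.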

[6] = tested on: Radical scavenging activity; test: Antioxidant activity assessed as DPPH free radical scavenging activity measured as remaining DPPH at 100 uM after 60 mins by spectrophotometric analysis relative to control
How it was run: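 100 μM compound in ethanol mixed 1:9 with 0.002% (w/v) ethanolic DPPH. Absorbance at 517 nm after 60 min, compared with an ethanol control. Value is percent of DPPH remaining, run in triplicate.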

[7] = tested on: Radical scavenging activity; test: Antioxidant activity assessed as DPPH free radical scavenging activity measured as remaining DPPH at 100 uM after 5 mins by spectrophotometric analysis relative to control

Row | IC50 [1] [µM] | Compound | Activity [2] [%] | Activity [3] [%] | Activity [4] [%] | Activity [5] [%] | DPPH remaining [6] [%] | Activity [7] [%]
1 | 3.2 | N#Cc1ncn(-c2ccc(O)cc2)c1/N=C/c1ccc(O)c(O)c1 | < 50 | < 50 | 60 | 38 | – | –
2 | 7.3 | COc1ccc(-n2cnc(C#N)c2/N=C/c2ccc(O)c(O)c2O)cc1 | – | – | 57 | 25 | – | –
3 | 11.6 | O=Cc1ccc(O)c(O)c1O | – | – | 46 | 34 | – | –
4 | 6 | O=Cc1cc(O)c(O)c(O)c1 | – | – | 50 | 38 | – | –
5 | 3.8 | Cn1cnc(C#N)c1/N=C/c1ccc(O)c(O)c1 | – | – | 52 | 27 | – | –
6 | 4 | COc1ccc(-n2cnc(C#N)c2/N=C/c2cc(O)c(O)c(O)c2)cc1 | – | – | 51 | 42 | – | –
7 | 4.8 | N#Cc1ncn(-c2ccc(O)cc2)c1/N=C/c1cc(O)c(O)c(O)c1 | < 50 | < 50 | 49 | 51 | – | –
8 | 4.4 | N#Cc1ncn(-c2ccc(F)cc2)c1/N=C/c1ccc(O)c(O)c1 | – | – | 58 | 11 | – | –
9 | 4.7 | Cn1cnc(C#N)c1/N=C/c1cc(O)c(O)c(O)c1 | – | – | 54 | 44 | – | –
10 | – | COc1cc(C=O)ccc1O | – | – | 37 | 30 | 97.6 | –
11 | – | O=Cc1c(O)cc(O)cc1O | – | – | 42 | 36 | 91.2 | –
12 | 9.5 | Cc1c(C)c2c(c(C)c1O)CCC(C)(C(=O)O)O2 (centres undefined) [TROLOX] | – | – | 53 | 31 | – | –
13 | 5.8 | N#Cc1ncn(-c2ccc(F)cc2)c1/N=C/c1cc(O)c(O)c(O)c1 | – | – | 54 | 30 | – | –
14 | – | N#Cc1ncn(-c2ccc(O)cc2)c1/N=C/c1c(O)cc(O)cc1O | – | – | 55 | 17 | 45.9 | < 50
15 | – | Cn1cnc(C#N)c1N | – | – | 54 | 23 | 94.2 | –
16 | – | COc1ccc(-n2cnc(C#N)c2/N=C/c2c(O)cc(O)cc2O)cc1 | – | – | 62 | 16 | 48.3 | –
17 | – | N#Cc1ncn(-c2ccc(F)cc2)c1N | – | – | 50 | 19 | 94.1 | –
18 | – | COc1ccc(-n2cnc(C#N)c2/N=C/c2ccc(O)c(OC)c2)cc1 | – | – | 47 | 12 | 88.6 | –
19 | 7 | Cn1cnc(C#N)c1/N=C/c1ccc(O)c(O)c1O | – | – | 54 | 37 | – | –
20 | – | N#Cc1ncn(-c2ccc(O)cc2)c1N | – | – | 47 | 57 | 94.8 | –
21 | – | Cn1cnc(C#N)c1/N=C/c1c(O)cc(O)cc1O | – | – | 54 | 18 | 49.9 | –
22 | 8.4 | N#Cc1ncn(-c2ccc(F)cc2)c1/N=C/c1ccc(O)c(O)c1O | – | – | 53 | 34 | – | –
23 | 7.2 | N#Cc1ncn(-c2ccc(O)cc2)c1/N=C/c1ccc(O)c(O)c1O | < 50 | – | 38 | 28 | – | –
24 | – | COc1ccc(-n2cnc(C#N)c2N)cc1 | – | – | 46 | 29 | 94.2 | –
25 | 4.1 | COc1ccc(-n2cnc(C#N)c2/N=C/c2ccc(O)c(O)c2)cc1 | – | – | 61 | 17 | – | –

Row | Compound | IC50 [1] [µM] | Activity [2] [%] | Activity [3] [%] | Activity [4] [%] | Activity [5] [%] | DPPH remaining [6] [%] | Activity [7] [%]
26 | O=Cc1ccc(O)c(O)c1 [PROTOCATECHUALDEHYDE] | 5.4 | – | – | 51 | 35 | – | –
